Bioassay records: PubChem, The Scripps Research Institute Molecular Screening Center
In the library only some 2% were active in any assay of this set; here they are far more common.
DNA FID counter-1: counter-screen for HCV NS3 helicase inhibitors: DNA intercalator displacement | DNA fluorescent intercalator displacement, fluorescence | inhibition, % at 7.9 µM | 0.17% of 290,000 active | AID 1845;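 also: higher means more ethidium bromide displaced from hairpin DNA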
HCV NS3 hel inh: blocks Hepatitis C virus NS3 helicase unwinding; NS3 helicase DNA unwinding, Cy5 molecular beacon fluorescence; inhibition, % at 10.9 µM; 0.56% of 290,000 active; AID 1800;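 active = inhibition above the mean of all tested compounds plus 3 SD, set per campaign, cut at about 35% in these data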
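Material: hepatitis C virus NS3 helicase domain fragment enzyme; measured by: Cy5 fluorescence, 0 and 60 min reads; control set: DMSO and thioflavine S; incubation: 60 min unwinding reaction at 25 °C after ATP addition; read-out basis: % inhibition from 60/0 min fluorescence ratio, DMSO 0%, thioflavine S 100%; repeats: singlicate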
EBNA-1 inhibitor: blocks EBNA-1 binding to DNA; EBNA-1 DNA binding, fluorescence polarization; inhibition, % at 14.8 µM; 0.34% of 300,000 active; in the data active = inhibition above about 28%
ZTA counter: ZTA (EBV) inhibition in EBNA-1 counter-screen | ZTA-DNA binding, fluorescence polarization | inhibition, % at 11 µM | 0.15% of 320,000 active | AID 2234; in the data active = inhibition above about 33%
Target sequence (P03206 whole entry, looked up): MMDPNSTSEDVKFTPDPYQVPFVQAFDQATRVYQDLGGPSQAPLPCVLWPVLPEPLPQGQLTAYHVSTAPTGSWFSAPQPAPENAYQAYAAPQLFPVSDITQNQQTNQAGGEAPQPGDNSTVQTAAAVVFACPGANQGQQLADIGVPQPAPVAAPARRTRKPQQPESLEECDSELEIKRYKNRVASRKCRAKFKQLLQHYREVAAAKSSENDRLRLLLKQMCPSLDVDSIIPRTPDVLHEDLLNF
GPR7 antag: blocks human GPR7 receptor signaling | inhibition, % at 4.4 µM | 1.1% of 290,000 active | P48145 | GPR7-expressing cells, fluorescence antagonist assay; in the data active = inhibition above about 16%, passing the limit was not always enough;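 also: cells stimulated with the agonist NPW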
Target sequence (P48145 whole entry, looked up): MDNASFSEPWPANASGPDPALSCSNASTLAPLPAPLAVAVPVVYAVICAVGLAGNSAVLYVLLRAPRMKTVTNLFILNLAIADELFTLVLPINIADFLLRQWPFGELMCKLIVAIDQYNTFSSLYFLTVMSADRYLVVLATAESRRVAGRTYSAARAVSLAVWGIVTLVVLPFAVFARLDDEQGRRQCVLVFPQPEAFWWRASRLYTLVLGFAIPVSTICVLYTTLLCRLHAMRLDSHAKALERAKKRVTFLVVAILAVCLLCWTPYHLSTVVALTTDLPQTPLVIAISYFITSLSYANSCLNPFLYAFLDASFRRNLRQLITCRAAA
NS3 helicase cf: HCV NS3 helicase inhibition, confirmation assay | inhibition, % at 10.9 µM | NS3 helicase DNA unwinding, Cy5 molecular beacon fluorescence | shares compounds with HCV NS3 hel inh | 31% of 1,600 active;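 active = inhibition above the mean of all tested compounds plus 3 SD, cutoff set per campaign, cut at about 36% in these data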
DNA FID counter-2: intercalator displacement, NS3 helicase counter-screen; DNA fluorescent intercalator displacement, fluorescence; inhibition, % at 7.9 µM; 4% of 1,600 active; shares compounds with HCV NS3 hel inh;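 also: higher means more displacement of ethidium bromide from the DNA hairpin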
FID counter DR: displaces fluorescent intercalator from DNA, HCV helicase counter-screen; shares compounds with HCV NS3 hel inh; fluorescent intercalator displacement from DNA, fluorescence; IC50, µM; 120 tested, under 10 active; call rule not given here
Each line names hits and unclear results; the compound was inactive in the other large screens (follow-up assays come after a bar, where shown). Rule as the data show it, unless noted: active = inhibition above about 37%; inactive = the rest.

O=C(N/N=C/c1cc(Cl)c(O)c(Cl)c1)c1cc2c(ccc3ccccc32)o1	HCV NS3 hel inh 45 | NS3 helicase cf 53 | DNA FID counter-2 inactive | FID counter DR inactive
O=C(O)CCN(CC(=O)c1ccc(Cl)cc1)S(=O)(=O)c1ccc([N+](=O)[O-])cc1	none (no result: DNA FID counter-1, HCV NS3 hel inh, GPR7 antag)
Cc1ccc(C)c(NC(=O)c2ccc(N(C)S(C)(=O)=O)cc2)c1	none
O=C(O)CCNc1ccc(NCCC(=O)O)c2c1C(=O)c1ccccc1C2=O	HCV NS3 hel inh 60, EBNA-1 inhibitor 128, ZTA counter 158 | NS3 helicase cf inactive | DNA FID counter-2 inactive
Cc1cccc(C)c1NC(=O)C(=O)NCC1CCCN1S(=O)(=O)c1ccccc1 (stereo unspecified)	none (no result: DNA FID counter-1, HCV NS3 hel inh, GPR7 antag)
Cc1cccc(N2C(=O)c3cccc4c(N)ccc(c34)C2=O)c1	none
Cc1ccc(C2C(C(=O)c3cc4ccccc4o3)=C(O)C(=O)N2c2cc(C)on2)cc1 (stereo unspecified)	HCV NS3 hel inh 65 | NS3 helicase cf 123 | DNA FID counter-2 inactive | FID counter DR inactive
Cc1c(C#N)c(O)[nH]c(=O)c1N=Nc1ccc(Cl)c(C(=O)O)c1	none
CSC[C@@H]1NC(=S)N(c2ccc(C)cc2)C1=O	HCV NS3 hel inh 36.4 | NS3 helicase cf inactive | DNA FID counter-2 inactive
CCCCN1C(=O)c2cccc3cc(O)cc(c23)C1=O	none (no result: DNA FID counter-1, HCV NS3 hel inh, GPR7 antag)
Nc1c(C(=O)Nc2ccc(Br)cc2)sc2nc(-c3ccco3)ccc12	HCV NS3 hel inh 69 | NS3 helicase cf inactive | DNA FID counter-2 inactive
CCc1nc(OCc2ccco2)c2sc3nc4c(cc3c2n1)COC(C)(C)C4	HCV NS3 hel inh 48 | NS3 helicase cf inactive | DNA FID counter-2 inactive
COc1ccccc1C(=O)NC(=S)/C=C1/N(C)c2ccccc2C1(C)C	none
CC(=O)Oc1ccc(C23CC4CC(CC(C4)C2)C3)cc1C(=O)O	HCV NS3 hel inh 40.3 | NS3 helicase cf inactive | DNA FID counter-2 inactive
COc1ccc(OC)c(S(=O)(=O)CC(O)CS(=O)(=O)c2ccccc2)c1 (stereo unspecified)	none
Cc1cc(N2C(=O)C(O)=C(C(=O)c3ccco3)C2c2cccc(Oc3ccccc3)c2)no1 (stereo unspecified)	HCV NS3 hel inh 66 | NS3 helicase cf 116 | DNA FID counter-2 inactive | FID counter DR inactive
S=c1[nH]nc(-c2ccco2)n1/N=C/c1cccc(Cl)c1Cl	HCV NS3 hel inh 44 | NS3 helicase cf inactive | DNA FID counter-2 inactive
COc1ccc(-c2cc(Cl)cc3c(=O)c4ccccc4n(C)c23)cc1F	HCV NS3 hel inh 66.5 | NS3 helicase cf inactive | DNA FID counter-2 inactive
CSc1ccc(CN2CCCC(CNC(=O)c3ccc(F)cc3)C2)cc1 (stereo unspecified)	HCV NS3 hel inh 43 | NS3 helicase cf inactive | DNA FID counter-2 inactive
Cc1ccc(NCC(=O)Nc2cccc(S(=O)(=O)N(C)C)c2)cc1S(=O)(=O)N1CCCCCC1	none (no result: DNA FID counter-1, HCV NS3 hel inh, GPR7 antag)
CCOc1ccccc1NC(=O)CCS(=O)(=O)c1ccc(Br)cc1	none
O=C(Cn1c(=O)n(Cc2ccco2)c(=O)c2c3c(sc21)CCCC3)Nc1ccccc1	HCV NS3 hel inh 47.2 | NS3 helicase cf inactive | DNA FID counter-2 inactive
Cc1ccccc1-c1n[nH]c(=S)n1/N=C/C=C/c1ccco1	HCV NS3 hel inh 38 | NS3 helicase cf inactive | DNA FID counter-2 inactive
COC(=O)c1ccccc1C(=O)N1CCCC(CNC(=O)c2ccc(F)cc2)C1 (stereo unspecified)	none
Cc1nc(SCC(=O)NCC2CCCO2)c2cc(-c3ccccc3)sc2n1 (stereo unspecified)	none (no result: DNA FID counter-1, HCV NS3 hel inh, EBNA-1 inhibitor, GPR7 antag)
COc1ccc(Cl)cc1C(=O)NCCN(C)C	none
ON=C1c2cc(OCCN3CCCCC3)ccc2-c2ccc(OCCN3CCCCC3)cc21	none
COC(=O)CN1C(=O)[C@H]2[C@@H](c3ccc(C)o3)N3C(=O)CN(CCO)C(=O)[C@@]3(Cc3ccccc3)[C@H]2C1=O	HCV NS3 hel inh 45.5 | NS3 helicase cf inactive | DNA FID counter-2 inactive
Cc1[nH]n(C(N)=S)c(=O)c1N=Nc1cccc(Cl)c1	HCV NS3 hel inh 58.2 | NS3 helicase cf inactive | DNA FID counter-2 inactive
CN(C(=O)c1ccc(-c2nn(C)c(=O)c3ccccc23)cc1)C1CCCCC1	none
O=C1/C(=C/C=C/c2ccco2)SC(=S)N1c1ccc(O)cc1	HCV NS3 hel inh 51.1 | NS3 helicase cf 90.8 | DNA FID counter-2 inactive | FID counter DR inactive
O=C(O)c1ccc(CSc2nnnn2-c2ccc(F)cc2)cc1	none
Cc1cc(NS(=O)(=O)c2ccc(NC(=O)CCc3ccccc3)cc2)no1	HCV NS3 hel inh 41 | NS3 helicase cf inactive | DNA FID counter-2 inactive
CC(C)C1Nc2c(O)cc(Cl)c([N+](=O)[O-])c2C2C=CCC21 (stereo unspecified)	HCV NS3 hel inh 37 (no result: EBNA-1 inhibitor, ZTA counter) | NS3 helicase cf 58 | DNA FID counter-2 inactive
CC1CCCCN1C(=O)Cn1cc(C(=O)c2ccco2)c2ccccc21 (stereo unspecified)	HCV NS3 hel inh 38.3 | NS3 helicase cf inactive | DNA FID counter-2 inactive
COc1ccc(NC(C)=O)cc1NC(=O)C1CCN(C(=O)Nc2ccccc2)CC1	none (no result: DNA FID counter-1, HCV NS3 hel inh, GPR7 antag)
CCN(CC)c1ccc2cc(C=O)c(=O)oc2c1	none
CCN(CC)c1ccc(N=Cc2ccc([N+](=O)[O-])o2)cc1	HCV NS3 hel inh 57, EBNA-1 inhibitor active, ZTA counter active | NS3 helicase cf inactive | DNA FID counter-2 inactive
CCCCCC(=O)N/N=C/c1ccc([N+](=O)[O-])o1	HCV NS3 hel inh 39.3 | NS3 helicase cf inactive | DNA FID counter-2 inactive
CC(=O)c1sc2nc(-c3ccco3)ccc2c1N	HCV NS3 hel inh 68 | NS3 helicase cf 46 | DNA FID counter-2 inactive
O=C(O)CCCNc1cc(N2CCN(C(=O)c3ccco3)CC2)c2noc3c2c1C(=O)c1ccccc1-3	HCV NS3 hel inh 37, EBNA-1 inhibitor 81, ZTA counter 149 | NS3 helicase cf 72 | DNA FID counter-2 inactive
CCOC(=O)c1c(NC(=O)/C=C/C(=O)O)sc(C)c1-c1ccc(C(C)(C)C)cc1	none
Cc1ccc2nc(NC(=O)COC(=O)CSc3nc(C)cc(C)n3)sc2c1	none
COc1cc(/C=C2/SC(=S)N(Cc3ccccc3)C2=O)cc(Cl)c1O	HCV NS3 hel inh 48, GPR7 antag 89
CCc1ccc(N2CC(C(=O)OCC(=O)Nc3ccc(C#N)cc3)CC2=O)cc1 (stereo unspecified)	none (no result: DNA FID counter-1, HCV NS3 hel inh, EBNA-1 inhibitor, GPR7 antag)
COc1ccc(-c2nn(CCC(=O)O)cc2CCC(=O)O)cc1	none
O=C(O)C1Nc2c(O)cccc2C2C=CCC12 (stereo unspecified)	HCV NS3 hel inh 58, EBNA-1 inhibitor 42 | NS3 helicase cf 110 | DNA FID counter-2 inactive | FID counter DR inactive
Cc1cc(=O)oc2cc(NC(=O)c3ccccc3OC(F)F)ccc12	none
Oc1c(Br)cc(Br)cc1/C=N/NC(=S)N[C@H]1CC2C=CC1C2 (stereo partly specified)	HCV NS3 hel inh 37.4 | NS3 helicase cf 59.1 | DNA FID counter-2 inactive | FID counter DR inactive
COc1ccc(N=C2SC(CC(=O)Nc3ccccc3OC)C(=O)N2Cc2ccco2)cc1 (stereo unspecified)	HCV NS3 hel inh 41 | NS3 helicase cf inactive | DNA FID counter-2 inactive
